Molecular target: Receptor tyrosine-protein kinase erbB-2 (Homo sapiens, UniProt P04626)
Experiment: Inhibition of human recombinant ERBB2
Method in brief: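 Human kinases expressed in Sf9 cells via baculovirus as GST or His fusions and affinity purified. 33PanQinase assay in 60 mM HEPES-NaOH pH 7.5, 3 mM MgCl2, 3 mM MnCl2, 3 µM orthovanadate, 1.2 mM DTT, 1 µM [γ-33P]ATP, 1% DMSO; 30 °C, 80 min. Substrates: poly(Glu,Tyr) 4:1 for ERBB2, IGF1-R and SRC; poly(Ala,Glu,Lys,Tyr) 6:2:5:1 for FLT3. IC50 from 10 concentrations by scintillation counting.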

Receptor tyrosine-protein kinase erbB-2, sequence (P04626 whole entry): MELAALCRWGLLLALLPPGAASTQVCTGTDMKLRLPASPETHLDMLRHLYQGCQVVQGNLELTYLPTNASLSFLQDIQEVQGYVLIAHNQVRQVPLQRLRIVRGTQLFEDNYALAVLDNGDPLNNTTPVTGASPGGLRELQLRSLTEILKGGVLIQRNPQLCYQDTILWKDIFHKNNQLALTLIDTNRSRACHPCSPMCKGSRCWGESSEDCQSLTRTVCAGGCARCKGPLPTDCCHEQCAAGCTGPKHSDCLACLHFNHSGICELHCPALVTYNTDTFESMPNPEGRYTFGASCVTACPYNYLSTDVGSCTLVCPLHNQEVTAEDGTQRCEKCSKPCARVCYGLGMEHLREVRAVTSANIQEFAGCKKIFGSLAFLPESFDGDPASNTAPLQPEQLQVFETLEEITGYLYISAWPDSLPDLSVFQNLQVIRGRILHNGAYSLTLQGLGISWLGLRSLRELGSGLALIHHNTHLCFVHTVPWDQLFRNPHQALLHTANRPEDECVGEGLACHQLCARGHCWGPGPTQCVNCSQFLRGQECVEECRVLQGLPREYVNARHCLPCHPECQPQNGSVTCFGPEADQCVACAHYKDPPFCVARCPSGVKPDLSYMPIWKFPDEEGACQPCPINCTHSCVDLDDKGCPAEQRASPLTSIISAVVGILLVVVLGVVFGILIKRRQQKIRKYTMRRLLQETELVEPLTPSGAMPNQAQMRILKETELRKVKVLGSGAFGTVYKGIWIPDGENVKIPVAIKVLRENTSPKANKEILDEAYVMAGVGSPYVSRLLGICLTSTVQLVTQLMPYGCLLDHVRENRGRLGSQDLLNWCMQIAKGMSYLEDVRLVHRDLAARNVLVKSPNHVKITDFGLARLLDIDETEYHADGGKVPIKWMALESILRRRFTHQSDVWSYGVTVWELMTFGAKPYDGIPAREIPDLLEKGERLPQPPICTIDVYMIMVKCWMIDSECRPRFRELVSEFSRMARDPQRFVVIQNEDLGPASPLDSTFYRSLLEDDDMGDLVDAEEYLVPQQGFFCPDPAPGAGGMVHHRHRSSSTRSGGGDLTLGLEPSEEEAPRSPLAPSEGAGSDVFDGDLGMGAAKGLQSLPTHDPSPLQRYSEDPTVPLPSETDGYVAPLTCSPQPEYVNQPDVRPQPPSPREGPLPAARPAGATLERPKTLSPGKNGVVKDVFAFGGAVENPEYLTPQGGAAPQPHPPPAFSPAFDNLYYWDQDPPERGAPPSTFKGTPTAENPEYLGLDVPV

Question: With `COc1cc(C2=C(c3cn(COC(C)(C)C)c4ccccc34)CNC2=O)cc(OC)c1OC` as the compound, how does the IC50 read?
Answer: 25 µM
